{"source": "ChEMBL document CHEMBL6177924", "about": "“Synthesis and antifungal evaluation of new azole derivatives containing 1,2,3-triazole” (RSC Med Chem, 2025)", "key": {"[1]": {"system": "Candida albicans", "assay": "Antifungal activity against drug sensitive Candida albicans SC5314 assessed as inhibition of fungal growth incubated for 24 hrs by CLSI protocol based microdilution method", "type": "functional", "outline": "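Broth microdilution of log-phase C. albicans at 1×10^5 CFU/mL in Sabouraud liquid medium (SDB). Compounds serially diluted 5-fold to final 200-0.064 µg/mL, DMSO below 0.1%. Triplicate wells, 200 µL final volume, with growth, blank and fluconazole controls. Incubated 24 h at 30 °C, OD read at 630 nm; experiment repeated three times.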"}, "[2]": {"system": "Candida albicans", "assay": "Antifungal activity against drug resistant Candida albicans SC5314-FR assessed as inhibition of fungal growth incubated for 24 hrs by CLSI protocol based microdilution method", "type": "functional", "outline": "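Fluconazole-resistant strain derived from SC5314 by fluconazole exposure. Log-phase cells at 1×10^5 CFU/mL in SDB. Drug fivefold serial dilutions, 200–0.064 µg/mL final, DMSO <0.1%, triplicate wells, 200 µL. Incubated 30 °C for 24 h and read at OD630. Growth, blank and fluconazole controls included. Run three times.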"}, "[3]": {"system": "Candida albicans", "assay": "Antifungal activity against Candida albicans SC5314 assessed as inhibition of fungal growth measured after 36 hrs by time-killing curve analysis", "type": "functional, organism-based", "outline": "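Log-phase C. albicans at 1×10^5 CFU/mL in SDB, 10 mL cultures with drug (0.27, 0.53, 1.06 µg/mL), fluconazole or no drug. Shaken at 150 r/min, 30 °C. Samples taken at 0, 4, 8, 12, 24, 36 and 48 h for absorbance at 630 nm, triplicate wells. Absorbance plotted against time.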"}, "[4]": {"system": "Candida albicans", "assay": "Antifungal activity against Candida albicans assessed as inhibition of mycelia formation at 0.27 to 1.06 microg/ml measured after 4 to 8 hrs by inverted microscopic analysis", "type": "functional, organism-based", "details": "dose 0.27-1.06 µg/ml, time 4-8 hrs", "outline": "(§1)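 Hyphae were induced in SD+10% FBS or in Spider medium. Log-phase cells at 1×10^5 CFU/mL final, 1 mL per well in 24-well plates, 3 wells per group. Drug at 0.27, 0.53 or 1.06 µg/mL, fluconazole, or no-drug control. Incubated at 30 °C; hyphal formation observed and photographed by inverted microscope at 4 h and 8 h.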"}, "[5]": {"system": "Candida albicans", "assay": "Antifungal activity against Candida albicans assessed as sparse distribution of fungal cells at 0.27 to 1.06 microg/ml measured after 4 to 8 hrs by inverted microscopic analysis", "type": "functional, organism-based", "details": "dose 0.27-1.06 µg/ml, time 4-8 hrs", "outline": "as §1"}, "[6]": {"system": "Candida albicans", "assay": "Antifungal activity against Candida albicans assessed as increase in yeast fungal cells at 0.27 to 1.06 microg/ml measured after 4 to 8 hrs by inverted microscopic analysis", "type": "functional, organism-based", "details": "dose 0.27-1.06 µg/ml, time 4-8 hrs", "outline": "as §1"}, "[7]": {"system": "Candida albicans", "assay": "Antifungal activity against Candida albicans assessed as increase in pseudomycelial fungal cells at 0.27 to 1.06 microg/ml measured after 4 to 8 hrs by inverted microscopic analysis", "type": "functional, organism-based", "details": "dose 0.27-1.06 µg/ml, time 4-8 hrs", "outline": "as §1"}, "[8]": {"system": "Cell membrane", "assay": "Induction of cell membrane permeability in Candida albicans assessed as increase in red fluorescence incubated for 16 to 24 hrs by PI staining based fluorescence microscopic analysis", "type": "subcellular", "details": "time 16-24 hrs", "outline": "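C. albicans at 1×10^5 CFU/mL in SDB grown with drug (0.27, 0.53, 1.06 µg/mL), fluconazole or no drug at 30 °C, 150 r/min, for 16-24 h. Cells washed and resuspended in PBS at 2×10^6 CFU/mL. Stained with propidium iodide (final 5 µg/mL) 30 min at room temperature in the dark, then washed. Imaged by fluorescence microscopy and fluorescence intensity measured.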"}, "[9]": {"system": "Candida albicans", "assay": "Antifungal activity against Candida albicans assessed as inhibition of mycelia formation at 0.53 microg/ml measured after 4 to 8 hrs by inverted microscopic analysis", "type": "functional, organism-based", "details": "dose 0.53 µg/ml, time 4-8 hrs", "outline": "as §1"}, "[10]": {"system": "Candida albicans", "assay": "Antifungal activity against Candida albicans assessed as reduction in invasion ability at 0.27 to 1.06 microg/ml measured after 4 to 8 hrs by inverted microscopic analysis", "type": "functional, organism-based", "details": "dose 0.27-1.06 µg/ml, time 4-8 hrs", "outline": "as §1"}, "[11]": {"system": "Candida albicans", "assay": "Antibiofilm activity in Candida albicans SC5314 assessed as decrease in number of mycelia at 0.27 microg/ml measured after 24 hrs by inverted microscopic analysis", "type": "functional, organism-based", "details": "dose 0.27 µg/ml", "outline": "(§2)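 Log-phase C. albicans in RPMI1640+10% FBS at 1×10^5 CFU/mL allowed to adhere in 24-well plates for 90 min at 30 °C; unattached medium removed. 1 mL medium with drug (0.27, 0.53, 1.06 µg/mL) or without drug added; 24 h at 30 °C. Biofilm stained with crystal violet 30 min, washed 3× with PBS, viewed by inverted microscope.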"}, "[12]": {"system": "Candida albicans", "assay": "Antibiofilm activity in Candida albicans SC5314 assessed as appearance of pseudomycelial form of fungal cells at 0.27 microg/ml measured after 24 hrs by inverted microscopic analysis", "type": "functional, organism-based", "details": "dose 0.27 µg/ml", "outline": "as §2"}, "[13]": {"system": "Candida albicans", "assay": "Antibiofilm activity in Candida albicans SC5314 assessed as sparse distribution of fungal cells at 0.53 microg/ml measured after 24 hrs by inverted microscopic analysis", "type": "functional, organism-based", "details": "dose 0.53 µg/ml", "outline": "as §2"}, "[14]": {"system": "Cell membrane", "assay": "Induction of cell membrane permeability in Candida albicans assessed as increase in fluorescence intensity by multifunctional enzymatic assay", "type": "subcellular"}, "[15]": {"system": "Candida albicans", "assay": "Induction of morphological changes in Candida albicans assessed as normal cell wall appearance at 0.53 microg/ml incubated for 16 to 24 hrs by transmission electron microscopic analysis", "type": "functional, organism-based", "details": "dose 0.53 µg/ml, time 16-24 hrs", "outline": "(§3)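 C. albicans at 5×10^5 CFU/mL in SDB shaken with drug (0.27, 0.53, 1.06 µg/mL), fluconazole or no drug at 30 °C, 150 r/min, for 16-24 h. Pellets washed with PBS and fixed in cold 3% paraformaldehyde/2.5% glutaraldehyde at 4 °C, then 1% OsO4. Dehydrated in acetone and embedded in Epon-812. 60-90 nm sections stained with uranyl acetate and lead citrate, imaged by TEM.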"}, "[16]": {"system": "Candida albicans", "assay": "Induction of morphological changes in Candida albicans assessed as blurred spacing between cell wall and cell membrane at 0.53 microg/ml incubated for 16 to 24 hrs by transmission electron microscopic analysis", "type": "functional, organism-based", "details": "dose 0.53 µg/ml, time 16-24 hrs", "outline": "as §3"}, "[17]": {"system": "Candida albicans", "assay": "Induction of morphological changes in Candida albicans assessed as loose distribution of cytoplasm at 0.53 microg/ml incubated for 16 to 24 hrs by transmission electron microscopic analysis", "type": "functional, organism-based", "details": "dose 0.53 µg/ml, time 16-24 hrs", "outline": "as §3"}, "[18]": {"system": "Candida albicans", "assay": "Induction of morphological changes in Candida albicans assessed as absence of intracellular substance at 0.53 microg/ml incubated for 16 to 24 hrs by transmission electron microscopic analysis", "type": "functional, organism-based", "details": "dose 0.53 µg/ml, time 16-24 hrs", "outline": "as §3"}, "[19]": {"system": "Candida albicans", "assay": "Induction of morphological changes in Candida albicans assessed as cell enlargement at 0.53 to 1.06 microg/ml incubated for 16 to 24 hrs by transmission electron microscopic analysis", "type": "functional, organism-based", "details": "dose 0.53-1.06 µg/ml, time 16-24 hrs", "outline": "as §3"}, "[20]": {"system": "Candida albicans", "assay": "Induction of morphological changes in Candida albicans assessed as incomplete cell wall structure at 0.53 to 1.06 microg/ml incubated for 16 to 24 hrs by transmission electron microscopic analysis", "type": "functional, organism-based", "details": "dose 0.53-1.06 µg/ml, time 16-24 hrs", "outline": "as §3"}, "[21]": {"system": "Candida albicans", "assay": "Induction of morphological changes in Candida albicans assessed as unclear cell membrane outline at 0.53 to 1.06 microg/ml incubated for 16 to 24 hrs by transmission electron microscopic analysis", "type": "functional, organism-based", "details": "dose 0.53-1.06 µg/ml, time 16-24 hrs", "outline": "as §3"}, "[22]": {"system": "Candida albicans", "assay": "Induction of morphological changes in Candida albicans assessed as effect on cytoplasmic morphology at 0.53 to 1.06 microg/ml incubated for 16 to 24 hrs by transmission electron microscopic analysis", "type": "functional, organism-based", "details": "dose 0.53-1.06 µg/ml, time 16-24 hrs", "outline": "as §3"}}, "note": "Calls of active or inactive are those of the source. The rule behind the calls is not given here."}
{"smiles": "O=C(Cn1cc(COC(Cn2ccnc2)c2ccc(Cl)cc2Cl)nn1)c1ccc2ccccc2c1", "note": "(configuration not stated)", "values": [{"measurement": "MIC50", "setting": "[1]", "result": 0.53, "unit": "µg/mL"}, {"measurement": "MIC50", "setting": "[2]", "result": 10.9, "unit": "µg/mL"}, {"measurement": "Activity", "setting": "[3]", "result": "Dose-dependent-effect"}, {"measurement": "Activity", "setting": "[4]", "result": "Active"}, {"measurement": "Activity", "setting": "[5]", "result": "Active"}, {"measurement": "Activity", "setting": "[6]", "result": "Active"}, {"measurement": "Activity", "setting": "[7]", "result": "Active"}, {"measurement": "Activity", "setting": "[8]", "result": "Dose-dependent-effect"}, {"measurement": "Activity", "setting": "[9]", "result": "Active; Better Than That Of Fluconazole Group"}, {"measurement": "Activity", "setting": "[10]", "result": "Active; Better Than That Of Fluconazole Group"}, {"measurement": "Activity", "setting": "[11]", "result": "Active"}, {"measurement": "Activity", "setting": "[12]", "result": "Active"}, {"measurement": "Activity", "setting": "[13]", "result": "Active"}, {"measurement": "Activity", "setting": "[14]", "result": "Dose-dependent-effect; Better Than That Of Fluconazole Group"}, {"measurement": "Activity", "setting": "[15]", "result": "Active"}, {"measurement": "Activity", "setting": "[16]", "result": "Active"}, {"measurement": "Activity", "setting": "[17]", "result": "Active"}, {"measurement": "Activity", "setting": "[18]", "result": "Active"}, {"measurement": "Activity", "setting": "[19]", "result": "Active"}, {"measurement": "Activity", "setting": "[20]", "result": "Active"}, {"measurement": "Activity", "setting": "[21]", "result": "Active"}, {"measurement": "Activity", "setting": "[22]", "result": "Active"}]}
